For 39 compounds, IC50 results are on record in ChEMBL document CHEMBL1131415, “Structure-activity relationships for antiplasmodial activity among 7-substituted 4-aminoquinolines” (J Med Chem, 1998).

What all share (assay type): functional, organism-based
For assay [1], the system named is Plasmodium falciparum. The assay is described as follows: In vitro antiplasmodial activity against chloroquine-sensitive Plasmodium falciparum Haiti 135. Put shortly: (§1)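 Cloned P. falciparum (chloroquine-susceptible Haiti-13524 or chloroquine-resistant Indochina I), synchronous early ring stage, 2% red cell suspension at 0.2% parasitemia. Exposed to varying AQ concentrations 48 h, then same concentrations plus 0.5 µCi 3H-hypoxanthine for additional 18 h. IC50 from linear regression of percent inhibition of 3H-hypoxanthine accumulation vs log concentration; triplicate determinations, chloroquine control.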

For assay [2], the system named is Plasmodium falciparum. The assay is described as follows: In vitro antiplasmodial activity against chloroquine-resistant Plasmodium falciparum Indochina I. Put shortly:
as §1

The test system of assay [3] is Plasmodium falciparum. The assay is described as follows: In vitro anti-plasmodial activity against chloroquine-resistant Plasmodium falciparum Indochina I. Put shortly:
as §1

`CCN(CC)CCNc1ccnc2cc(C(F)(F)F)ccc12`: the IC50 in assay [1] is 30 nM; in assay [2], 41 nM.

For `CCN(CC)CCNc1ccnc2cc(Br)ccc12`, the IC50 in assay [1] and in assay [2] was 7 nM each time.

With `CCN(CC)CCNc1ccnc2cc(F)ccc12`, the figures for the IC50 in assay [1] and in assay [2] were 35 nM and 60 nM, respectively.

`CCN(CC)CCNc1ccnc2cc(OC)ccc12`: the IC50 was 48 nM in assay [1] and 155 nM in assay [2].

Regarding `CCN(CC)CC(C)Nc1ccnc2cc(Cl)ccc12` (stereo not drawn), the values for the IC50 in assay [1] and in assay [2] were 8 nM and 10 nM, respectively.

As for `CCN(CC)CCCCCCCCCCNc1ccnc2cc(OC)ccc12`, the IC50 in assay [1] came to 10 nM; in assay [3], 170 nM.

`CCN(CC)CCCCCCCCCCCCNc1ccnc2cc(I)ccc12`: the IC50 is 10 nM in assay [1] and 20 nM in assay [3].

Regarding `CCN(CC)CCCNc1ccnc2cc(Cl)ccc12`, the IC50 in assay [1] was 5 nM; in assay [2] it was 6 nM.

For the compound `CCN(CC)CCCC(C)Nc1ccnc2cc(OC)ccc12` (stereo not drawn), the results for the IC50 in assay [1] and in assay [2] were 55 nM and 3000 nM, respectively.

Take `CCN(CC)CC(C)Nc1ccnc2cc(Br)ccc12` (stereo not drawn): the IC50 in assay [1] stood at 11 nM; in assay [2] it was 12 nM.

Take `CCN(CC)CCCC(C)Nc1ccnc2cc(C(F)(F)F)ccc12` (stereo not drawn): the IC50 in assay [1] was 16 nM; in assay [2], 45 nM.

Turning to `CCN(CC)CC(C)Nc1ccnc2cc(C(F)(F)F)ccc12` (stereo not drawn), the IC50 in assay [1] and in assay [2] was 50 nM in each case.

For `CCN(CC)CC(C)Nc1ccnc2cc(F)ccc12` (stereo not drawn), the figures for the IC50 in assay [1] and in assay [2] were 30 nM and 60 nM, respectively.

Take `CCN(CC)CCCCCCCCCCNc1ccnc2cc(Br)ccc12`: the half-inhibitory concentration (IC50) was 6 nM in assay [1] and 17 nM in assay [3].

Turning to `CCN(CC)CCCNc1ccnc2cc(F)ccc12`, the IC50 in assay [1] was determined as 23 nM; in assay [2] it was 120 nM.

With `CCN(CC)CCCCCCCCCCCCNc1ccnc2cc(OC)ccc12`, the half-maximal inhibitory concentration (IC50) came out at 17 nM in assay [1] and 90 nM in assay [3].

As to `CCN(CC)CCCCCCCCCCNc1ccnc2cc(Cl)ccc12`, the IC50 in assay [1] was determined as 6 nM; in assay [3] it was 13 nM.

With `CCN(CC)CCCC(C)Nc1ccnc2cc(I)ccc12` (stereo not drawn), the IC50 in assay [1] is 4 nM; in assay [2], 35 nM.

As for `CCN(CC)CC(C)Nc1ccnc2cc(I)ccc12` (stereo not drawn), the IC50 in assay [1] and in assay [2] was 7 nM each time.

On to `CCN(CC)CCCCCNc1ccnc2cc(Cl)ccc12`, for which the results for the concentration for half-maximal inhibition (IC50) in assay [1] and in assay [2] were 6 nM and 58 nM, respectively.

Regarding `CCN(CC)CCCCCCCCCCNc1ccnc2cc(I)ccc12`, the IC50 in assay [1] was 6 nM; in assay [3], 16 nM.

As to `CCN(CC)CCCNc1ccnc2cc(OC)ccc12`, the values for the IC50 in assay [1] and in assay [2] were 150 nM and 900 nM, respectively.

As to `CCN(CC)CCCCCCCCCCCCNc1ccnc2cc(F)ccc12`, the figures for the IC50 in assay [1] and in assay [3] were 8 nM and 25 nM, respectively.

Regarding `CCN(CC)CCCCCCNc1ccnc2cc(Cl)ccc12`, the IC50 is 5 nM in assay [1] and 56 nM in assay [2].

For the compound `CCN(CC)CCCCCCCCCCCCNc1ccnc2cc(C(F)(F)F)ccc12`, the values for the IC50 in assay [1] and in assay [3] were 5 nM and 25 nM, respectively.

With `CCN(CC)CCCNc1ccnc2cc(C(F)(F)F)ccc12`, the IC50 in assay [1] came out at 15 nM; in assay [2] it was 18 nM.

As for `CCN(CC)CCCNc1ccnc2cc(Br)ccc12`, the IC50 stood at 4 nM in assay [1] and 6 nM in assay [2].

As for `CCN(CC)CCNc1ccnc2cc(Cl)ccc12`, the IC50 amounted to 7 nM in assay [1] and 5 nM in assay [2].

Consider `CCN(CC)CCNc1ccnc2cc(I)ccc12`, for which the IC50 in assay [1] and in assay [2] was 6 nM in each case.

As for `CCN(CC)CCCCCCCCCCNc1ccnc2cc(F)ccc12`, the IC50 in assay [1] worked out at 7 nM; in assay [3], 40 nM.

With `CCN(CC)CCCCCCCCNc1ccnc2cc(Cl)ccc12`, the figures for the half-maximal inhibitory concentration (IC50) in assay [1] and in assay [3] were 4 nM and 41 nM, respectively.

As for `CCN(CC)CCCC(C)Nc1ccnc2cc(F)ccc12` (stereo not drawn), the IC50 was determined as 20 nM in assay [1] and 500 nM in assay [2].

As for `CCN(CC)CCCCCCCCCCCCNc1ccnc2cc(Br)ccc12`, the figures for the IC50 in assay [1] and in assay [3] were 8 nM and 18 nM, respectively.

As for `CCN(CC)CCCC(C)Nc1ccnc2cc(Br)ccc12` (stereo not drawn), the IC50 amounted to 5 nM in assay [1] and 90 nM in assay [2].

Take `CCN(CC)CCCNc1ccnc2cc(I)ccc12`: the IC50 in assay [1] amounted to 3 nM; in assay [2], 4 nM.

With `CCN(CC)CCCCNc1ccnc2cc(Cl)ccc12`, the IC50 turned out to be 5 nM in assay [1] and 51 nM in assay [2].

Consider `CCN(CC)CCCCCCCCCCNc1ccnc2cc(C(F)(F)F)ccc12`, for which the IC50 stood at 10 nM in assay [1] and 20 nM in assay [3].

Take `CCN(CC)CCCCCCCCCCCCNc1ccnc2cc(Cl)ccc12`: the IC50 came out at 13 nM in assay [1] and 11 nM in assay [3].

Take `CCN(CC)CC(C)Nc1ccnc2cc(OC)ccc12` (stereo not drawn): the IC50 in assay [1] is 94 nM; in assay [2] it was 180 nM.

Broadly, the IC50 is the concentration that gives 50% inhibition. A higher IC50 goes with a need for much substance.
